According to ChEMBL document CHEMBL4052782, “Neuropathic pain-alleviating effects of pyrazole-conjugated arylsulfonamides as 5-HT6 receptor antagonists” (Bioorg Med Chem Lett, 2017):
pIC50: −log10 of the molar value. Active and inactive are the calls of the source. No cut-off for these calls is given here.

Tests used:
[1] = target: T1, 5-hydroxytryptamine receptor 6 (Homo sapiens, UniProt P50406); assay: Inhibition of ligand binding to human 5-HT6R at 10 uM relative to control
[2] = target: T1, 5-hydroxytryptamine receptor 6; assay: Antagonist activity at human 5-HT6R expressed in human HeLa cells assessed as inhibition of 5-HT-induced cAMP levels pre-treated for 10 mins before 30 mins stimulation with 5-HT by D2-dye based HTRF assay; format: functional, cell-based
How it was run: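 HeLa cells stably expressing human 5-HT6 receptor, kept at 37°C in 5% CO2/95% air, suspended in PBS with 2 mM IBMX. Compound pretreatment 10 min, then 100 nM 5-HT stimulation 30 min. d2-labelled cAMP and cryptate-labelled anti-cAMP antibody added, 1 h at room temperature. Fluorescence read at 314 nm excitation, 668 and 620 nm emission.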

CYP2D6 = CYP2D6 (Homo sapiens, UniProt P10635); assay: Inhibition of recombinant human CYP2D6 expressed in baculosomes assessed as remaining activity at 10 uM preincubated for 10 mins followed by Vivid substrate addition in presence of NADP+ by fluorescence assay relative to […]; format: ADME; details: probe Vivid substrate, read-out: Activity
Sequence of CYP2D6 (P10635 whole entry): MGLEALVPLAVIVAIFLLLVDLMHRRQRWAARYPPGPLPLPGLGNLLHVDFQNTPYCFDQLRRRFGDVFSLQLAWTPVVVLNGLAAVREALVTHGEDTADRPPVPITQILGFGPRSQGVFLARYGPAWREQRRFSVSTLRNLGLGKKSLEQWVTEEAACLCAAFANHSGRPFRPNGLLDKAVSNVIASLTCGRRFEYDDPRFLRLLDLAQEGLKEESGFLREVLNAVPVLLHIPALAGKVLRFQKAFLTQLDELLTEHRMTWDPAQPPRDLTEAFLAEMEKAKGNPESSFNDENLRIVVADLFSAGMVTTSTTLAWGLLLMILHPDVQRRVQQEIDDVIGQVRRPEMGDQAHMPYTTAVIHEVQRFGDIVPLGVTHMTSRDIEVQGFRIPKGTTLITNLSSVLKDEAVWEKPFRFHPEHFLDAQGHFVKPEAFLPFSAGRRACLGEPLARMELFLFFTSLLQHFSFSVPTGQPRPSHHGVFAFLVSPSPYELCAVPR
How it was run: (§1)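 Remaining percent CYP activity measured at 10 µM test concentration. Values are means ± SD of triplicate experiments.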

CYP3A4 = CYP3A4 (Homo sapiens, UniProt P08684); assay: Inhibition of recombinant human CYP3A4 expressed in baculosomes assessed as remaining activity at 10 uM preincubated for 10 mins followed by Vivid CYP450 substrate addition in presence of NADP+ by fluorescence assay relative to ketoconazole; format: ADME; details: probe Vivid CYP450 substrate, read-out: Activity; how it was run: as §1
Sequence of CYP3A4 (P08684 whole entry): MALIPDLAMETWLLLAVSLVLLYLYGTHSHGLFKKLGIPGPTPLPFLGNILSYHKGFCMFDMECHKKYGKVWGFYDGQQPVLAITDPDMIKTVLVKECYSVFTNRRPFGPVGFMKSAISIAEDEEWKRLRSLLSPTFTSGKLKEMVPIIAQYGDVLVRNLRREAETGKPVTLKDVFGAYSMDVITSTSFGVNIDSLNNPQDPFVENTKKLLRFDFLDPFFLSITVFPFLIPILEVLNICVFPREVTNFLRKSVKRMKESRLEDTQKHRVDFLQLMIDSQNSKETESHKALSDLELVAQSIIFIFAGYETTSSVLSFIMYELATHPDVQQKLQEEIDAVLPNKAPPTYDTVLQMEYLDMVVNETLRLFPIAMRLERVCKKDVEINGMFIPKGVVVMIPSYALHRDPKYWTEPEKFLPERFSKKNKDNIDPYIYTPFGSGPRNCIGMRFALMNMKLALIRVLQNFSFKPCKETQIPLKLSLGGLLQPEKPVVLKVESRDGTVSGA

Rattus norvegicus [3] = assay: Antineuropathic pain activity in rat spinal nerve ligation model assessed as effect on mechanical allodynia by measuring frequency of paw withdrawal at 100 mg/kg, po measured up to 3 hrs; format: functional, organism-based
How it was run: (§2)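 Rats with spinal nerve ligation neuropathic injury, dosed orally at 100 mg/kg (n = 3–6 per group). Allodynia tested before injury, before dosing (post-injury day 14), and 1, 3 and 5 h after dosing. Values compared with pre-administration values by paired t-test, P < 0.05.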

Rattus norvegicus [4] = assay: Antineuropathic pain activity in rat spinal nerve ligation model assessed as effect on cold allodynia by measuring paw withdrawal response at 100 mg/kg, po measured up to 5 hrs; format: functional, organism-based; how it was run: as §2
Rattus norvegicus [5] = assay: Poteny index, ratio of gabapentin to test compound antineuropathic pain activity in rat spinal nerve ligation model assessed as effect on mechanical allodynia by measuring frequency of paw withdrawal at 100 mg/kg, po; format: functional
[6] = target: Voltage-gated inwardly rectifying potassium channel KCNH2 (Homo sapiens, UniProt Q12809); assay: Inhibition of human ERG expressed in CHOK1 cells by patch clamp method
Sequence of Voltage-gated inwardly rectifying potassium channel KCNH2 (Q12809 whole entry): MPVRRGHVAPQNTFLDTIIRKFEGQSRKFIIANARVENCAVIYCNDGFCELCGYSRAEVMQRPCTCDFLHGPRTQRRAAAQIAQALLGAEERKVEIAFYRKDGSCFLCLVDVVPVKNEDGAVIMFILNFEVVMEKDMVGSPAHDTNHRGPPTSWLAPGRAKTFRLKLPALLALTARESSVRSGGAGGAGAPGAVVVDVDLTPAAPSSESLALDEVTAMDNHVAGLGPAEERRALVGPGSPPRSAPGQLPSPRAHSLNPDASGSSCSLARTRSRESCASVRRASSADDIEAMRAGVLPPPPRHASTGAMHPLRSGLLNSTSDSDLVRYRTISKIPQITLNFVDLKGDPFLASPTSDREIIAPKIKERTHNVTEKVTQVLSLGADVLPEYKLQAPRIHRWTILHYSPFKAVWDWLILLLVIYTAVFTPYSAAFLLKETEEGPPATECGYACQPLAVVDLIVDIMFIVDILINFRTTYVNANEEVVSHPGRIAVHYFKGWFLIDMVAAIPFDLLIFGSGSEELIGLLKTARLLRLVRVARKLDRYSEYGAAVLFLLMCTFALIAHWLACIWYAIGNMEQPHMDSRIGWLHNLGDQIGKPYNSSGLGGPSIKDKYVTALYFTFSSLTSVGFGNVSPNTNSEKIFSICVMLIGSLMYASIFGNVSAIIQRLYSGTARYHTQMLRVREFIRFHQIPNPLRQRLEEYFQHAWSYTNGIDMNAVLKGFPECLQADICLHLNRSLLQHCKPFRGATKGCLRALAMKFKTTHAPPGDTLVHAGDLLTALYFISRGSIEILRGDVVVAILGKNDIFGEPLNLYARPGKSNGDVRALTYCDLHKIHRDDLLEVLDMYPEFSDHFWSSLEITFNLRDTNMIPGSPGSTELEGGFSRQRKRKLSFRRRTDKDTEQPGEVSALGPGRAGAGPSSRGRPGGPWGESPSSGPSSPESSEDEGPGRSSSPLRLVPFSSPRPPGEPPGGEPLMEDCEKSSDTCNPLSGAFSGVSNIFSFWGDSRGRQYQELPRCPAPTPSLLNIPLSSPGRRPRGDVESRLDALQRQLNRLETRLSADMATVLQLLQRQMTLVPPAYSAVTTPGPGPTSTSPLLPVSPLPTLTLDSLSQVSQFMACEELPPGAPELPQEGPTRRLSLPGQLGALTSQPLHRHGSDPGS

CYP2C9 = CYP2C9 (Homo sapiens, UniProt P08684); assay: Inhibition of recombinant human CYP2C9 expressed in baculosomes assessed as remaining activity at 10 uM preincubated for 10 mins followed by Vivid CYP450 substrate addition in presence of NADP+ by fluorescence assay relative to miconazole; format: ADME; details: probe Vivid CYP450 substrate, read-out: Activity; how it was run: as §1
Sequence of CYP2C9 (P08684 whole entry): as the sequence (P08684 whole entry) above

T1 sequence (P50406 whole entry): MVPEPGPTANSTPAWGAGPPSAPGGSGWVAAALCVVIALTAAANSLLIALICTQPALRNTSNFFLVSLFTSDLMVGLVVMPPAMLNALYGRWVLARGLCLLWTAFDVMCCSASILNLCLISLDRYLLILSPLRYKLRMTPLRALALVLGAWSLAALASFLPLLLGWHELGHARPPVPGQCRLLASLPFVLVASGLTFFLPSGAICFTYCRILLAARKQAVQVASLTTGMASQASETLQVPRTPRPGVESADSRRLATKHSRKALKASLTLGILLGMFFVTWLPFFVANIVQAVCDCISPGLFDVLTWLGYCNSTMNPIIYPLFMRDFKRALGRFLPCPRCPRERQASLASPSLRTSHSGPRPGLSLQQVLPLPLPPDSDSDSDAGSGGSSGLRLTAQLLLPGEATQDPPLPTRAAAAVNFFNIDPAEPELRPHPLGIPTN

Question: `Cc1c(Cl)cccc1S(=O)(=O)NCc1cc(CC(C)C)n(-c2ccccc2)n1` was tested. Which inhibition [1] did it give?
Answer: 72.3%

Question: What about the pIC50 [2] of the same compound?
Answer: 5.40

Question: Which results are given for `CC(C)Cc1cc(CNS(=O)(=O)c2ccc3ccccc3c2)nn1-c1ccccc1`?
Answer: inhibition [1]: 67.8%; pIC50 [2]: 5.48

Question: `CC(C)Cc1cc(CNS(=O)(=O)c2c(Cl)cccc2Cl)nn1-c1ccccc1` was tested. Which inhibition [1] did it give?
Answer: 59.4%

Question: And the pIC50 [2]?
Answer: 5.25

Question: Which results are given for `CC(C)Cc1cc(CNS(=O)(=O)c2cccc(Cl)c2)nn1-c1ccccc1`?
Answer: inhibition [1]: 40.8%; pIC50 [2]: 4.96

Question: With `CC(C)Cc1cc(CNS(=O)(=O)c2cccc3cccnc23)nn1-c1ccccc1` as the compound, how does the activity at 10 µM (CYP2D6) read?
Answer: 119%

Question: And the activity at 10 µM (CYP3A4)?
Answer: 52.2%

Question: What about the inhibition [1] of the same compound?
Answer: 106%

Question: What about the pIC50 [2] of the same compound?
Answer: 5.85

Question: And the Activity (Rattus norvegicus [3])?
Answer: Active

Question: What about the Activity (Rattus norvegicus [4]) of the same compound?
Answer: inactive

Question: `CC(C)Cc1cc(CNS(=O)(=O)Cc2cccc3ccccc23)nn1-c1ccccc1` was tested. Which inhibition [1] did it give?
Answer: 28.7%

Question: Which results are given for `CC(C)Cc1cc(CNS(=O)(=O)c2cccc3ccccc23)nn1-c1ccccc1`?
Answer: inhibition [1]: 77.7%; pIC50 [2]: 5.61

Question: `NCC1(CC(=O)O)CCCCC1` was tested. Which Activity (Rattus norvegicus [3]) did it give?
Answer: Active

Question: Which results are given for `CC(C)Cc1cc(CNS(=O)(=O)c2cccc3cccnc23)nn1-c1ccc(F)cc1`?
Answer: activity at 10 µM (CYP2D6): 64.8%; activity at 10 µM (CYP3A4): 34.5%; inhibition [1]: 93.4%; Ratio (Rattus norvegicus [5]): 60; pIC50 [6]: 5.80; activity at 10 µM (CYP2C9): 3.87%; pIC50 [2]: 5.75; Activity (Rattus norvegicus [3]): Active; Activity (Rattus norvegicus [4]): inactive

Question: For `O=C1c2[nH]nc(NS(=O)(=O)c3ccc4ccccc4c3)c2CCN1CC1CCNCC1`, which inhibition [1] is on record?
Answer: 94.1%

Question: What about the pIC50 [2] of the same compound?
Answer: 6.51

Question: Which inhibition [1] does the source give for `CC(C)Cc1cc(CNS(=O)(=O)c2ccccc2)nn1-c1ccccc1` here?
Answer: 11.3%

Question: For `CC(C)Cc1cc(CNS(=O)(=O)c2ccc(C(C)(C)C)cc2)nn1-c1ccccc1`, which inhibition [1] is on record?
Answer: 51.1%

Question: What about the pIC50 [2] of the same compound?
Answer: 5.06

Question: With `CC(C)Cc1cc(CNS(=O)(=O)c2cccc(F)c2)nn1-c1ccccc1` as the compound, how does the inhibition [1] read?
Answer: 19.5%

Question: Which inhibition [1] does the source give for `CC(C)Cc1cc(CNS(=O)(=O)Cc2cccc3ccccc23)nn1-c1ccc(F)cc1` here?
Answer: 36.1%
